LMPTP block: LMPTP phosphatase inhibitors, primary screen, biochemical, fluorescence intensity, uHTS. inhibition, % at 20 µM. recombinant LMPTP-A, OMFP fluorogenic substrate. hit rate 0.22% among 360,000. Low molecular weight phosphotyrosine protein phosphatase (Homo sapiens), P24666;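 active = compounds that cut the enzyme signal by at least half of the control window in the single-dose screen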
Target sequence (P24666 whole entry, looked up): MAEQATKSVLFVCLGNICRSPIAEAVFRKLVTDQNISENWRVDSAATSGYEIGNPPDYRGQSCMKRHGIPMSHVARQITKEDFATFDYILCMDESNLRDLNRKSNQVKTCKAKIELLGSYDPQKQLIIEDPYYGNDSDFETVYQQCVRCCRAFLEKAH
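Assay system: LMPTP-A, protein tyrosine phosphatase of low molecular weight / Medium: pH 6.0 Bis-Tris buffer with DTT and Triton X-100 / Schedule: 50 min enzyme reaction at room temperature, protected from light / Measured by: endpoint fluorescence intensity from OMFP dephosphorylation / Read-out basis: % inhibition relative to no-enzyme and uninhibited control wells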
SUMO1-SIM PPI: modulators of SUMO1 protein-protein interactions, primary screen, biochemical, uHTS; Small ubiquitin-related modifier 1 (Homo sapiens), P63165; hit rate 0.33% among 360,000; inhibition, % at 20 µM; SUMO1 binding to a labelled peptide, TR-FRET, 1 h; in the data active = inhibition above about 37%
Target sequence (P63165 whole entry, looked up): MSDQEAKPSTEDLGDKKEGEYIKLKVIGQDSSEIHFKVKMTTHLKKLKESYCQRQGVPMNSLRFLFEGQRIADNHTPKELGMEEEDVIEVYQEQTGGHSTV
Scp1 inh: Scp-1 phosphatase inhibitors, primary screen, biochemical, colorimetric, uHTS. Recombinant Scp1, phosphopeptide, malachite green phosphate absorbance. AID 493091, 2011. Carboxy-terminal domain RNA polymerase II polypeptide A small phosphatase 1 (Homo …. hit rate 0.88% among 340,000. inhibition, % at 20 µM;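 active = inhibition above about 50% at 20 µM, limit read from the data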
Target sequence (Q9GZU7 76-261 limits assumed): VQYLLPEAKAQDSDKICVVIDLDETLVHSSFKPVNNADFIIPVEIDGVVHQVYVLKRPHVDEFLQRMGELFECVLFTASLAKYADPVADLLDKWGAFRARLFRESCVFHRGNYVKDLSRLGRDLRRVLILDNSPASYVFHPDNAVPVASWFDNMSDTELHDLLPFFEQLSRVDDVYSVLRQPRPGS
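Material – SCP-1 phosphatase catalytic domain, residues 76-261 · Buffer or medium – Acidic Tris acetate buffer with magnesium and detergent · Also added – Phospho 17-mer peptide substrate · Compound – single 20 µM dose, 1% DMSO · Times – 45 min room-temperature reaction, 5 min colour, 30 min stabiliser · Technique – Phosphate-binding colour reagent, absorbance read at 630 nm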
STEP block: STEP phosphatase inhibitors, primary screen, biochemical, fluorescence intensity, uHTS | Tyrosine-protein phosphatase non-receptor type 5 (Homo sapiens), P54829 | recombinant STEP, OMFP fluorogenic substrate | inhibition, % at 20 µM | hit rate 0.25% among 360,000 | AID 588621, 2011;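 active = inhibition at 20 µM, scaled per plate between control wells, above about 37%, limit read from the data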
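System: STEP phosphatase, cell-free reaction; Buffer or medium: Bis-Tris pH 6.0 buffer with DTT, detergent; Incubation: 20 min at room temperature, dark; Measured by: fluorescence, 480/540 nm.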
DNMT1 inh: human DNMT1 methyltransferase inhibitors, primary screen, biochemical, molecular beacon, fluorescence, HinP1I cleavage, uHTS; hit rate 0.83% among 360,000; inhibition (reported as % activation of signal), % at 10 µM; DNA (cytosine-5)-methyltransferase 1 (Homo sapiens), P26358; AID 588458, 2011; in the data active = inhibition above about 50%
Numbers stand for hits; i = inactive; nt = no result given; + = active, no number. This is a sample that favours compounds with a hit; in the whole collection about 1.7% have one here.

SMILES	LMPTP block	SUMO1-SIM PPI	Scp1 inh	STEP block	DNMT1 inh
CCN1C[C@@H]2[C@@H]3C(=O)N(C)C(=O)[C@@H]3[C@](CC)(C1=O)N2C(=O)c1ccccc1	i	i	i	i	i
CCNC(C(=O)c1c[nH]c2c(CC)cccc12)c1ccccc1 (centres undefined)	i	i	i	i	i
Cc1ccc(C)c(NC(=O)C2CCN(S(=O)(=O)c3ccc4c(c3)NC(=O)CO4)CC2)c1	i	i	i	i	i
O=c1oc2ccccc2n1CCn1c2ccccc2c2nc3ccccc3nc21	73	i	i	i	62
O=C(O)C1Nc2c(C(=O)N3CCOCC3)cccc2C2C=CCC12 (centres undefined)	i	i	51	i	107
COCCCNc1c2c3c(cccc3[nH]c1=O)C(=O)c1ccccc1-2	i	i	i	i	+
Cc1nc2cc(NC(=O)c3ccc(Br)s3)ccc2s1	i	i	i	41	i
N#CCC(=O)N1CC2(CC(c3cccc(NC(=O)COc4ccc(Cl)cc4)c3)=NO2)C[C@@H]1C(N)=O (some centres undefined)	i	i	i	i	i
O=[N+]([O-])c1cc(CN2CCCC2)c2cccnc2c1O	74	i	i	i	i
Nc1ccc(OCCCc2c(N)nc(N)nc2N)cc1	87.2	i	i	i	i
Cc1cc(F)ccc1C(O)c1ncc(-c2cccc3ccccc23)[nH]1 (centres undefined)	i	i	nt	i	i
C=CCn1c(SCC#N)nnc1-c1ccc2ncccc2c1	i	i	i	i	i
CCOC(=O)C1CCN(C(=O)Nc2ccc3nc(-c4ccco4)c(-c4ccco4)nc3c2)CC1	80	106	67	68	113
Cc1ccc(CCCNC(=O)C2CCC(=O)N(Cc3cccc(F)c3)C2)cc1 (centres undefined)	i	i	i	i	i
Cc1ccc(S(=O)(=O)c2c(N)n(CCC(C)C)c3nc4ccccc4nc23)cc1	i	42.4	i	i	i
O=C(N/N=C/c1cc(Br)cc([N+](=O)[O-])c1O)c1ccc(NC(=O)c2ccc(F)cc2)cc1	61	i	89	98	i
CCCCn1c(NS(=O)(=O)c2ccccc2)c(S(=O)(=O)c2ccc(C)cc2)c2nc3ccccc3nc21	i	48.2	i	i	80.0
Nc1ccc2nc(CCCCCCc3nc4ccc(N)cc4[nH]3)[nH]c2c1	68	i	i	i	i
COc1ccc(NS(=O)(=O)c2cccc(C(=O)N/N=C/c3ccccc3OC)c2)cc1	i	i	i	i	i
CCC(C)(C)NC(=O)CN(CC1CCCO1)C(=O)CCC(=O)Nc1nccs1 (centres undefined)	i	47	i	i	i
Cc1cc(N)c2cc(NC(=O)/C=C/c3ccccc3Cl)ccc2n1	i	89	i	i	53
CCCOc1ccccc1OCC(=O)Nc1cc(Cl)ccc1-n1cncn1	i	i	i	i	i
O=C1COc2ccccc2C(c2nc3ccccc3[nH]2)N1Cc1ccccc1 (centres undefined)	i	i	nt	nt	nt
CCOC(=O)[C@@H]1[C@H]2COc3cc(OC)ccc3[C@@H]2N2C(=O)N(c3ccc(Cl)cc3)C(=O)[C@@]12C	i	i	i	i	i
CC(Sc1nc2ccc(Br)cc2[nH]1)C(=O)O (centres undefined)	i	i	i	i	i
SMILES	LMPTP block	SUMO1-SIM PPI	Scp1 inh	STEP block	DNMT1 inh
CN(C)c1ccc(/C=C/c2nc3ccccc3c(=O)n2-c2ccc(C(=O)O)cc2)cc1	i	i	64	i	i
COc1ccc(CNC(=O)c2nnn(Cc3ccc(OC)cc3)c2N)cc1	i	i	i	i	i
Cc1cc(N2CCN(C(=O)Nc3ccccc3C#N)CC2)c2ccccc2n1	51	i	i	i	i
CN(C)c1ccc(C(=O)C=Cc2ccc([N+](=O)[O-])cc2)cc1	55	i	nt	i	i
Cc1ccc(S(=O)(=O)N2CCN(C(=O)CN3C(=O)c4ccc([N+](=O)[O-])cc4C3=O)CC2)c(C)c1	i	i	i	i	i
COCCCNC(=O)C[C@H]1C[C@H](C(=O)N2CCCCC2)[C@@]2(C)c3[nH]c4cc(-c5ccco5)ccc4c3CCN2C1=O	i	i	i	i	i
O=C(CCN1C(=O)/C(=C\c2ccccc2)SC1=S)Nc1ccc(C(=O)O)cc1	i	i	i	i	i
O=C(/C=C/c1ccco1)Nc1cccc2cccnc12	50	i	i	i	63
COc1ccc(C(CNc2ccc(S(C)(=O)=O)cc2[N+](=O)[O-])N(C)C)cc1OC (centres undefined)	i	i	i	i	i
